Assay outcomes: PubChem, several laboratories
CHOP inhibitor = CHOP inhibition in unfolded protein response | CHO-K1 CHOP-promoter luciferase, tunicamycin-induced, 15-18 h | inhibition, % at 10 µM | 220,000 tested, 3.8% active | AID 2732;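 active = compounds that reduced the stress-induced luciferase reporter signal by more than about 70% of percent inhibition, limit read from the data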;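 also: 0% = tunicamycin plus vehicle and 100% = wells without tunicamycin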
CHOP UPR activ = apoptotic UPR (CHOP) activation; CHO-CHOP luciferase reporter, luminescence; percent of tunicamycin response over DMSO baseline; activation, % at 10 µM; 330,000 tested, 0.34% active;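 active = at 10 µM dose, activation of 40% or more, normalized to positive control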;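 also: 100% = tunicamycin at 10 µg/mL and 0% = DMSO alone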
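Evaluation: % reporter activation, DMSO baseline versus tunicamycin full activation; System: CHO-CHOP luciferase reporter cell line; Input: 500 cells/well; Incubation: 6 h compound treatment, 37 °C; Measured by: Steady-Glo luciferase luminescence; Dosing: one dose, 10 µM in 0.5% DMSO; Buffer or medium: F12 medium, 10% FBS; Benchmarks: positive tunicamycin 10 µg/mL, negative DMSO alone.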
TMEM16A inh = blocks the mouse calcium-activated chloride channel TMEM16A. normalized B-score (activity score, 25-100; higher = stronger inhibition) at 10 µM. AID 588511. Q8BHY3. 310,000 tested, 1.2% active. HEK293 TMEM16A/YFP iodide influx fluorescence, ionomycin;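 active = ratio plate-corrected score three or more library SD toward inhibition, starting fluorescence score within five deviations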;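 also: score derived from kinetic fluorescence span divided by baseline fluorescence per well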
Target sequence (Q8BHY3 whole entry, looked up): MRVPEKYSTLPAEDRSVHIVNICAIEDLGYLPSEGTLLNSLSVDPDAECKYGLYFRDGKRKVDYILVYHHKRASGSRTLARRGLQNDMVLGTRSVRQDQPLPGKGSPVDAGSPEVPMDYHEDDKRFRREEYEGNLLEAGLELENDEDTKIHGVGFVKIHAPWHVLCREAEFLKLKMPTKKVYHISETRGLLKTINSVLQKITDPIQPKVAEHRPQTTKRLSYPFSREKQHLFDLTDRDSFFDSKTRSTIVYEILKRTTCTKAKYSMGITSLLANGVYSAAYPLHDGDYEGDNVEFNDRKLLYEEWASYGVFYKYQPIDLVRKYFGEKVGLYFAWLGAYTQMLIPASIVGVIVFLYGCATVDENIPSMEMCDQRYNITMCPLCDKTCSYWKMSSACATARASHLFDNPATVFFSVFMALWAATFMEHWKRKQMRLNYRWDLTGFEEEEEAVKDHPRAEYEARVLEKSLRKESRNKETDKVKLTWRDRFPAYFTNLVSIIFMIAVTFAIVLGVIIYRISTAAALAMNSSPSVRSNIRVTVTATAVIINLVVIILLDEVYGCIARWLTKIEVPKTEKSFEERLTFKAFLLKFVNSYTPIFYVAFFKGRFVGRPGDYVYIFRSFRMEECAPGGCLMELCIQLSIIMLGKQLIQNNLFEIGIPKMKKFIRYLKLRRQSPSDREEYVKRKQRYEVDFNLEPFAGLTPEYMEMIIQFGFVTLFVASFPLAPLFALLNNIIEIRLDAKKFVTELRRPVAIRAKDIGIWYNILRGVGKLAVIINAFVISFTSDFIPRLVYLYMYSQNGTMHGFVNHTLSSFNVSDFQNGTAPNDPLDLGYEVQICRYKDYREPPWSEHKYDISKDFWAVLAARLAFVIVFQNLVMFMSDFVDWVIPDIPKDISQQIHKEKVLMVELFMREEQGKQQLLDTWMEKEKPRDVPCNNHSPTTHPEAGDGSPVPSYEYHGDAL
Lipid droplet = hepatic lipid droplet formation modulation; 240,000 tested, 0.4% active; AML12 mouse hepatocytes, oleate lipid droplets, BODIPY imaging; AID 1656; inhibition, % at 6.5 µM;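 active = lipid droplet intensity inhibited by at least 50%, with more than 500 cells counted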
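Material: mouse AML12 hepatocyte cell line, fixed after treatment; Timing: compound with oleate, overnight; Technique: high-content imaging of BODIPY-stained droplets and DAPI nuclei; Probe or stimulus: oleate, 100 µM final; Dosing: compound at 6.5 µM only.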
XBP1 UPR activ = adaptive UPR (XBP1) activation | CHO-XBP1 luciferase reporter, IRE1-XBP1 UPR activation, luminescence; percent of tunicamycin response, DMSO as zero | activation, % at 20 µM | 330,000 tested, 0.33% active | AID 463104;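 active = versus positive control, 20 µM dose yields 30% or more activation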;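 also: 100% = tunicamycin at 10 µg/mL and 0% = DMSO only wells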
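Material: CHO cell line with stable XBP1 luciferase reporter; schedule: 16-18 h cell attachment at 37 °C, then 6 h compound exposure; signal: glow luminescence from Steady-Glo reagent; medium: serum-containing F12 medium, 10% FBS; benchmarks: tunicamycin 10 µg/mL and vehicle-only wells; read-out: percent activation relative to tunicamycin reference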
ANO1 activ = mouse TMEM16A channel activation, primary screen; HEK293 TMEM16A/YFP-H148Q/I152L, iodide quench fluorescence; stronger effect = lower value; B-score at 10 µM; AID 623877; Q8BHY3; 340,000 tested, 0.3% active;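 active = fluorescence-ratio B-score plate-corrected deviation score at least 3 library SD below zero, with starting fluorescence score within 5 deviations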;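 also: channel opened by trigger with iodide after compound preincubation; score built on the fluorescence ratio of max minus min over baseline; more negative score means more quench and so TMEM16A activation or potentiation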
Hep lipid conf = confirmation of inhibitors of hepatic lipid droplet formation; AML12 mouse hepatocytes, BODIPY lipid droplet imaging; droplets induced with 100 µM oleic acid; inhibition, % at 5.2 µM; 870 tested, 65% active; shares compounds with Lipid droplet;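 active = inhibition of lipid droplet metric at least 50%, with more than 300 cells in each of four replicates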;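 also: plate controls were DMSO with oleic acid for no effect and 5 µM Triacsin-C for full effect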
AML12 cytotox = toxic to AML12 mouse hepatocytes in counter-screen; DAPI nuclear morphology cytotoxicity imaging; stronger effect = higher value; cells fed 100 µM oleate overnight; shares compounds with Lipid droplet; z-score at 5 µM; AID 463200; 870 tested, 3% active; in the data active = z-score above about 6.3;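 also: compound exposure lasted overnight at 37 °C before fixation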
AML12 tox ATP = confirmation of cytotoxicity in AML12 mouse hepatocytes | shares compounds with Lipid droplet | AML12 mouse hepatocyte viability, ATP luminescence; cells loaded with 100 µM oleic acid | 530 tested, under 10 active | cytotoxicity, % at 50 µM;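 active = cytotoxicity above 50% in each of four replicates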;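 also: compound exposure lasted overnight at 37 °C before the ATP read; 0% = DMSO-treated cells and 100% = wells with no cells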
* hit, by the source's call; i = inactive; ? = inconclusive; · = no result shown; ! = a repeat was not active. The list is not random: actives were taken first. Their share in the collection is about 4.2%.

SMILES | CHOP inhibitor | CHOP UPR activ | TMEM16A inh | Lipid droplet | XBP1 UPR activ | ANO1 activ | Hep lipid conf | AML12 cytotox | AML12 tox ATP
COCCCNC(=O)c1ccc2c(=O)n(Cc3ccc4c(c3)OCO4)c(=S)[nH]c2c1 | 54 | -1 | i | · | 4 | i | · | · | ·
CCCOc1ccc(CSc2nnc(CCC)n2N)cc1 | -43 | 0 | i | · | 0 | i | · | · | ·
CCN1C(=NCCc2cccs2)N[C@@H](c2cccs2)C(C(=O)OC)=C1C | · | 0 | i | · | -1 | i | · | · | ·
CCN(CC)CCNC(=O)C1(O)c2cc(Br)ccc2NC(=O)N1c1ccccc1 (stereo not given) | · | 0 | i | 3 | -4 | i | · | · | ·
COc1ccc(CNC(=O)c2ccc(NC(=O)C3=CSCCO3)cc2)cc1 | · | 5 | i | 2 | 5 | i | · | · | ·
CCn1cc([N+](=O)[O-])c(C(=O)N2N=C(c3ccc4ccccc4c3)CC2c2cc(Br)ccc2O)n1 (stereo not given) | 27 | 3 | i | 89* | 4 | i | 77* | -1.5 | 11
CCOC(=O)c1nn(-c2ccc(OCC)cc2)c2nc(-c3cccc(OC)c3)c(C#N)c(=O)n12 | 39 | 1 | i | 6 | -1 | i | · | · | ·
O=c1c(C/C=C/c2ccccc2)c(O)ccn1CCc1c[nH]c2ccccc12 | 28 | 2 | i | 60* | -5 | i | 105* | -0.19 | 13
CCN(CC(=O)Nc1c(F)cccc1F)C(=O)c1ccc(OCc2c(C)noc2C)cc1 | · | 1 | · | · | 2 | i | · | · | ·
CC(=O)c1c(C)[nH]c(C(=O)OCC(=O)Nc2nnc(-c3ccccc3)o2)c1C | · | 1 | · | · | -2 | i | · | · | ·
COc1ccccc1-c1cn[nH]c1-c1ccc(OCc2ccc(F)cc2)cc1O | 12 | 0 | i | 0 | 0 | i | · | · | ·
COC(=O)c1cc(C)sc1NC(=O)C1CC(=O)NN1Cc1ccccc1 (stereo not given) | 12 | 4 | i | 86* | -2 | i | 109* | 0.4 | 4
CCCOC(=O)c1ccc(NC(=O)c2ccc(Br)o2)cc1 | 29 | 1 | i | 74* | 4 | i | 82* | -0.94 | 6
CCSC1=N/C(=C\c2ccc(C)s2)C(=O)S1 | 60 | -1 | i | 16 | 0 | i | · | · | ·
CCOC(=O)c1cc(-c2ccc(F)cc2)n(CC(=O)NC(C)CC)c1C (stereo not given) | -22 | -2 | i | 70* | -2 | i | 66* | -0.52 | 13
Cc1ccc2cc(/C=N/NC(=O)[C@H]3C[C@@H]3c3ccccc3)c(Cl)nc2c1 | 57 | 0 | i | 75* | 3 | i | 50 | 0.51 | -1
COc1cc(C(=O)Oc2cccc(C=O)c2)cc(OC)c1OC | 19 | -2 | i | 9 | 2 | i | · | · | ·
CCOc1ccc(-c2nonc2NC(=O)c2ccco2)cc1 | · | 0 | i | 74* | -3 | i | 93* | -0.94 | 14
COc1ccccc1NS(=O)(=O)c1cc(NC(=O)c2cc3ccccc3oc2=O)ccc1C | -10 | 4 | i | 58* | 4 | i | 52 | -0.64 | ·
Cc1ccc(C(=O)CC(=O)c2ccccc2)cc1 | · | 7 | i | 1 | 0 | i | · | · | ·
Cc1ccc(S(=O)(=O)NCc2ccc(C(=O)NC3CC3)cc2)cc1 | 27 | 3 | i | 60* | -1 | i | 63 | 0.074 | 8
CN1CCN(S(=O)(=O)c2cccc(C(=O)NCCOc3ccccc3F)c2)CC1 | · | 1 | i | 0 | -2 | i | · | · | ·
O=C1C(Nc2ccccc2)=C(N2CCCCC2)C(=O)c2ccccc21 | 12 | -2 | i | · | 0 | i | · | · | ·
COc1ccc(C(=O)NC(=O)COC(=O)C2CC2C)cc1 (stereo not given) | · | 0 | · | · | 0 | i | · | · | ·
CCOC(=O)c1ccc(NC(=O)CSc2nc3c(c(=O)n2CC)SC(C)C3)cc1 (stereo not given) | 40 | -2 | i | 52* | -6 | i | 79* | -0.85 | 12
SMILES | CHOP inhibitor | CHOP UPR activ | TMEM16A inh | Lipid droplet | XBP1 UPR activ | ANO1 activ | Hep lipid conf | AML12 cytotox | AML12 tox ATP
Cc1cc(C(=O)N[C@@H](c2ccccc2)[C@]2(C)C[C@H]2[C@@H](C)C(=O)Nc2ccc3ccccc3c2)no1 | -8 | -1 | i | 96* | 4 | i | 101* | 0.52 | ·
CC(C)CN1CCC(=O)N(CCN=[N+]=[N-])CC1 | · | 0 | i | · | 2 | i | · | · | ·
CCCNC1=CC(=O)CC(C)(C)C1 | 17 | -1 | i | 57* | -3 | i | 27 | -0.44 | ·
Cc1cc(=O)oc2cc(OCC(=O)NCCCN3CCCC3=O)ccc12 | · | 1 | i | 52* | -1 | i | 21 | -0.74 | ·
Nc1ccc(C(=O)OCCc2ccccc2)cc1 | · | -1 | i | · | -2 | i | · | · | ·
c1cc2c3c(cccc3c1)NC1(CCC3(CC1)Nc1cccc4cccc(c14)N3)N2 | 20 | 11 | i | 51* | 5 | i | 14 | 0.33 | ·
O=[N+]([O-])c1cc(Cl)ccc1N1CCN(c2cccc(C(F)(F)F)c2)CC1 | 15 | 0 | i | 64* | 1 | i | 94* | 0.54 | 0
Cc1[nH]c2ccccc2c1/C=N/Nc1nc(Nc2ccc(F)cc2)nc(N2CCOCC2)n1 | 61 | 34 | i | 61* | 10 | i | ? | 108* | ·
Cc1ccc(NC(=O)c2ccc(OC(=O)COc3cccc(Cl)c3)cc2)cc1 | -6 | 5 | i | 5 | 2 | i | · | · | ·
COc1cc2ncnc(NCc3cccs3)c2cc1OC | 15 | 0 | i | 52* | 1 | i | 62* | 15* | ·
CCOc1ccc(C(=O)CCC(=O)NCC(=O)OCc2ccccc2)cc1OCC | · | 0 | i | 93* | 1 | i | 73* | -0.48 | 9
COc1ccc(N=C2C(=Nc3ccc(OC)cc3)N(c3ccc(OC)cc3)C(=S)N2C(=O)c2ccc(OC)cc2)cc1 | -10 | 2 | i | 87* | 7 | i | 113* | -0.62 | 8
